What was measured:
[1] = Steady-state plasma pharmacokinetics of henagliflozin alone or with HCTZ; type: in vivo, human
[2] = test system: healthy subjects and patients with T2DM; details: cited from earlier work
[3] = test system: healthy Chinese volunteers; experiment: Safety and tolerability; type: in vivo, human; details: per treatment period
In short: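 12 enrolled healthy Chinese men aged 18–40 y with BMI 19–26 kg/m2. All had normal blood chemistry, haematology, urinalysis, vital signs and hepatitis/HIV serology, and stopped interfering medications 4 weeks before the study. Treatment-emergent adverse events were recorded as events and subjects for each treatment period (multiple-dose monotherapy with each drug, then co-administration). Drug relatedness was assessed.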

[4] = 2.5 mg dose group; cited from earlier work
[5] = Steady-state plasma pharmacokinetics of HCTZ alone or with henagliflozin; type: in vivo, human

| SMILES | Increase of Css,max by co-administration ([1]; co-administration with HCTZ vs henagliflozin alone) [%] | 90% CI of ratio of geometric means (combination: monotherapy) for AUCτ,ss ([1]; henagliflozin, compared with bioequivalence interval) | Benefit of 20 mg group compared with 5 mg and 10 mg groups (PK/PD) ([2]; 5–20 mg dosing range, healthy subjects and patients with T2DM) | Effect on blood glucose, blood electrolytes, or blood pressure ([2]; healthy people) | All TEAEs, number of subjects ([3]; of 12 subjects) | Diarrhea, number of subjects ([3]; of 12 subjects) | Dizziness, number of subjects ([3]; of 12 subjects) | Eczema, number of subjects ([3]; of 12 subjects) | Subjects reporting TEAEs ([3]; of 12 subjects) [%] | All TEAEs, number of subjects ([3]; of 12 subjects, listed as henagliflozin) | All TEAEs, number of events ([3]; figure in brackets) | Drug-related TEAEs, number of events ([3]; figure in brackets) | Difference in AUC0-24h and Cmax between males and females [4] | 90% CI of ratio of geometric means (combination: monotherapy) for AUCτ,ss ([5]; HCTZ, compared with bioequivalence interval) | Decrease of Css,max by co-administration ([5]; co-administration with henagliflozin vs HCTZ alone) [%] | Drug-related TEAEs, number of subjects ([3]; of 12 subjects) | Thirst, number of subjects ([3]; of 12 subjects) |
| --- | --- | --- | --- | --- | --- | --- | --- | --- | --- | --- | --- | --- | --- | --- | --- | --- | --- |
| CCOc1ccc(Cc2cc([C@@]34OC[C@@](CO)(O3)[C@@H](O)[C@H](O)[C@H]4O)ccc2Cl)cc1F [Henagliflozin] | 24.32 | fell between 0.80 and 1.25 | no significant benefit | no effect | 4(4) | 2(2) | 1(1) | 1(1) | 33.3 | 4 | four | all TEAEs were considered to be related to henagliflozin | no statistical difference | – | – | – | – |
| NS(=O)(=O)c1cc2c(cc1Cl)NCNS2(=O)=O [HCTZ, Hydrochlorothiazide] | – | – | – | – | 11 | 2(2) | – | 0(0) | 91.7 | – | – | – | – | within the bioequivalence interval of 0.80–1.25 | 19.41 | 11 | 10(10) |
